These results are taken from ChEMBL document CHEMBL4680340, “Discovery and structure activity relationship of glyoxamide derivatives as anti-hepatitis B virus agents” (Bioorg Med Chem, 2021).

Some results are limits rather than exact numbers.

One series deals with Hepatitis B virus. The series can be described thus: Antiviral activity against Hepatitis B virus infected in human HePAD38 cells assessed as reduction in viral DNA replication incubated for 7 days by RT-PCR analysis. To be noted: HePAD38, 168 h; for EC90: time 7 day. In kind it is functional, organism-based. The method in brief:
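HepAD38 cells seeded and held 2 days at 37 °C, 5% CO2, then washed with PBS; compounds added in duplicate at various concentrations in tetracycline-free medium (from 40 mM stocks). Day 7: total DNA extracted, HBV DNA quantified by real-time PCR; ΔCT against untreated tetracycline-free control; EC50 and EC90 computed.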

Series [1] can be described thus: Cytotoxicity against African green monkey Vero cells assessed as reduction in cell viability by MTT assay. As to conditions: chlorocebus sabaeus. In kind it is cell-based. Background: Formazan colour is commonly taken as a measure of viable cells.
Series [2] is described as follows: Cytotoxicity against human PBMC cells assessed as reduction in cell viability by MTT assay. In kind it is cell-based.
Series [3] can be described thus: Cytotoxicity against human CEM cells assessed as reduction in cell viability by MTT assay. The series is classed as cell-based. To be noted: CEM (CCRF-CEM) cells.
Series [4] is described as follows: Cytotoxicity against human HepG2 cells assessed as reduction in cell viability by MTT assay. The series is classed as cell-based.
The nature of series [5]: Therapeutic index, ratio of CC50 for human HepG2 cells to IC50 for Hepatitis B virus infected in human HePAD38 cells. In kind it is toxicity, cell-based. As to conditions: read-out: Ratio CC50/IC50.

Broadly, the EC50 is the concentration at which the effect is half-maximal. The term EC90 denotes the point of the concentration-response curve where the effect stands at 90%. Usually CC50 stands for the concentration at which the toxic effect on the cells reaches its halfway point.

Take `CCOC(=O)C1=C(CN2CCOCC2)NC(c2nccs2)=NC1c1ccc(F)cc1Br` (centres undefined): in the series on Hepatitis B virus, the EC50 is 0.08 µM and the EC90 is 0.28 µM.

Consider `O=C(Nc1ccc(F)c(F)c1)c1cc(S(=O)(=O)N2CC(F)(F)C2)ccc1F`, for which, in the series with Hepatitis B virus, the EC50 came out at 1.2 µM and the EC90 was found to be 6.3 µM.

Turning to `Cc1c(C(=O)C(=O)Nc2nc3ccccc3[nH]2)c(C)n(C)c1C(=O)Nc1ccc(F)c(F)c1`, the CC50 in series [1] was 46.9 µM; in series [2] it was 90 µM; in series [3] it was 35.8 µM; in series [4], 74.9 µM. Further, in the series with Hepatitis B virus, the EC50 amounted to 0.21 µM. For the same molecule, the EC90 with Hepatitis B virus was 3.44 µM.

Regarding `C#CCNC(=O)C(=O)c1c(C)c(C(=O)Nc2ccc(F)c(F)c2)n(C)c1C`, the CC50 was 46.4 µM in series [1], greater than 100 µM in series [2], greater than 100 µM in series [3] and greater than 100 µM in series [4]. The selectivity ratio in series [5] is greater than 33300. Besides, the EC50 in the series with Hepatitis B virus is 0.003 µM. Besides, the EC90 with Hepatitis B virus is 0.014 µM.

In the case of `Cn1cc(C(=O)C(=O)N2CCOCC2)cc1C(=O)Nc1ccc(F)c(F)c1`, the CC50 in series [1] is 41.9 µM; in series [2], greater than 100 µM; in series [3] it was greater than 100 µM; in series [4], 93.9 µM. Further, the EC50 in the series on Hepatitis B virus came to 1.1 µM. For the same molecule, in the series on Hepatitis B virus, the EC90 worked out at 4.62 µM.

Regarding `Cn1cc(C(=O)C(=O)NOC2CCCC2)cc1C(=O)Nc1ccc(F)c(F)c1`, the CC50 is 80.1 µM in series [1], no less than 100 µM in series [2], 37.9 µM in series [3] and greater than 100 µM in series [4]. In addition, the EC50 in the series on Hepatitis B virus amounted to 0.56 µM. In the series with Hepatitis B virus, the EC90 stood at 2.95 µM.

As to `Cc1c(C(=O)C(=O)Nc2ccccn2)c(C)n(C)c1C(=O)Nc1ccc(F)c(F)c1`, the CC50 is greater than 100 µM in series [1], greater than 100 µM in series [2], 14.6 µM in series [3] and 83.7 µM in series [4]. The EC50 with Hepatitis B virus came to 0.004 µM. In addition, the EC90 in the series on Hepatitis B virus came out at 0.06 µM.

`CCN(CC)C(=O)C(=O)c1c(C)c(C(=O)Nc2ccc(F)c(F)c2)n(C)c1C`: the CC50 in series [1] is greater than 100 µM; in series [2], 91.7 µM; in series [3], 16.8 µM; in series [4] it was 89.9 µM. In addition, the EC50 with Hepatitis B virus amounted to 0.58 µM. The EC90 with Hepatitis B virus was found to be 5.64 µM.

On to `Cc1c(C(=O)C(=O)NCc2ccccn2)c(C)n(C)c1C(=O)Nc1ccc(F)c(F)c1`, for which the CC50 in series [1] is 9.6 µM; in series [2], greater than 100 µM; in series [3], 38.4 µM; in series [4], 7.2 µM. For the same molecule, the half-maximal effective concentration (EC50) with Hepatitis B virus is 0.16 µM. In addition, the concentration for an effect of 90% (EC90) in the series with Hepatitis B virus amounted to 2.02 µM.

`Cc1c(C(=O)C(=O)N2CCN(C)CC2)c(C)n(C)c1C(=O)Nc1ccc(F)c(F)c1`: the CC50 in series [1] is no less than 100 µM; in series [2] it was no less than 100 µM; in series [3], 24.7 µM; in series [4] it was 95.4 µM. Besides, the 50% effective concentration (EC50) in the series on Hepatitis B virus was 0.005 µM. For the same molecule, the EC90 in the series on Hepatitis B virus is 0.1 µM.

With `Cn1cc(C(=O)C(=O)NCC#N)cc1C(=O)Nc1ccc(F)c(F)c1`, the CC50 is 91.4 µM in series [1], greater than 100 µM in series [2], greater than 100 µM in series [3] and greater than 100 µM in series [4]. Further, in the series with Hepatitis B virus, the EC50 was 5.16 µM. In the series with Hepatitis B virus, the EC90 stood at 10 µM.

In the case of `C#CCNC(=O)C(=O)c1cc(C(=O)Nc2ccc(F)c(F)c2)n(C)c1`, the CC50 in series [1] was 89 µM; in series [2], 57.9 µM; in series [3] it was 70.3 µM; in series [4] it was greater than 100 µM. The EC50 with Hepatitis B virus turned out to be 5.6 µM. Besides, the EC90 in the series on Hepatitis B virus is greater than 10 µM.

For `Cc1c(C(=O)C(=O)Nc2nccs2)c(C)n(C)c1C(=O)Nc1ccc(F)c(F)c1`, the CC50 was greater than 100 µM in series [1], greater than 100 µM in series [2], 26.8 µM in series [3] and 83.9 µM in series [4]. Besides, the EC50 in the series on Hepatitis B virus was 0.006 µM. Besides, the EC90 with Hepatitis B virus was determined as 0.03 µM.

For the molecule `Cn1cc(C(=O)C(=O)Nc2nccs2)cc1C(=O)Nc1ccc(F)c(F)c1`, the CC50 is 31.2 µM in series [1], greater than 100 µM in series [2], greater than 100 µM in series [3] and greater than 100 µM in series [4]. Besides, the EC50 with Hepatitis B virus was found to be 0.47 µM. Besides, the EC90 with Hepatitis B virus turned out to be 4.1 µM.

As for `Cn1cc(C(=O)C(=O)Nc2ccccc2)cc1C(=O)Nc1ccc(F)c(F)c1`, the CC50 in series [1] was 13.4 µM; in series [2], greater than 100 µM; in series [3], greater than 100 µM; in series [4], greater than 100 µM. In the series on Hepatitis B virus, the EC50 amounted to 0.08 µM. The EC90 in the series with Hepatitis B virus amounted to 1.8 µM.

As to `Cc1c(C(=O)C(=O)NCc2nccn2C)c(C)n(C)c1C(=O)Nc1ccc(F)c(F)c1`, the CC50 in series [1] was 50.6 µM; in series [2] it was greater than 100 µM; in series [3], 46.9 µM; in series [4], 34.7 µM. The EC50 with Hepatitis B virus was 0.01 µM. In addition, in the series on Hepatitis B virus, the EC90 is 0.17 µM.

Regarding `Cn1cc(C(=O)C(=O)NCc2ccccc2)cc1C(=O)Nc1ccc(F)c(F)c1`, the CC50 was 62.4 µM in series [1], greater than 100 µM in series [2], greater than 100 µM in series [3] and greater than 100 µM in series [4]. Further, the EC50 with Hepatitis B virus is 0.41 µM. Moreover, in the series on Hepatitis B virus, the EC90 is 7.95 µM.

Take `Cn1cc(C(=O)C(=O)N2CC(F)(F)C2)cc1C(=O)Nc1ccc(F)c(F)c1`: the CC50 in series [1], in series [2], in series [3] and in series [4] was greater than 100 µM in each case. For the same molecule, in the series with Hepatitis B virus, the EC50 worked out at 3.8 µM. Further, the EC90 in the series with Hepatitis B virus is 9.67 µM.

For `C=CCNC(=O)C(=O)c1cc(C(=O)Nc2ccc(F)c(F)c2)n(C)c1`, the CC50 was 68.1 µM in series [1], greater than 100 µM in series [2], greater than 100 µM in series [3] and greater than 100 µM in series [4]. In addition, the EC50 with Hepatitis B virus turned out to be 0.09 µM. For the same molecule, the EC90 in the series on Hepatitis B virus turned out to be 3.05 µM.

In the case of `C=C1[C@H](CO)[C@@H](O)C[C@@H]1n1cnc2c(=O)[nH]c(N)nc21`, the CC50 in series [1] was greater than 100 µM; in series [2], 15.7 µM; in series [3], greater than 100 µM; in series [4], greater than 100 µM. Moreover, the EC50 in the series on Hepatitis B virus was found to be 0.0006 µM. For the same molecule, the EC90 in the series with Hepatitis B virus was 0.011 µM.

`Nc1ccn([C@@H]2CS[C@H](CO)O2)c(=O)n1` [LAMIVUDINE]: the half-maximal cytotoxic concentration (CC50) in series [1], in series [2], in series [3] and in series [4] was greater than 100 µM in each case. For the same molecule, the EC50 with Hepatitis B virus worked out at 0.41 µM. Moreover, the EC90 with Hepatitis B virus was found to be 1.65 µM.
